Reference: ChEMBL document CHEMBL2040794, “Synthesis and structure-activity analysis of new phosphonium salts with potent activity against African trypanosomes” (J Med Chem, 2012)

Tests used:
[1] = tested on: Trypanosoma brucei rhodesiense; assay: Antitrypanosomal activity against Trypanosoma brucei rhodesiense STIB900 infected in rat L6 cells after 72 hrs by alamar blue assay; assay type: functional, organism-based; details: Trypanosoma brucei, STIB900, 72 h
[2] = tested on: Trypanosoma brucei brucei; assay: Antitrypanosomal activity against diminazene-, pentamidine-, and melaminophenyl arsenical-resistant HAPT1-deficient Trypanosoma brucei brucei B48 after 3 days by alamar blue assay; assay type: functional, organism-based; details: Trypanosoma brucei, B48, 72 h
Method in brief: (§1)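 Bloodstream-form T. b. brucei (wild-type s427; TbAT1-KO, made from s427 by TbAT1 deletion; B48, selected from TbAT1-KO in vitro on pentamidine, lacking functional HAPT1). Cells were exposed to compound for 48 h, then resazurin (Alamar blue) was added for a further 24 h. A single fluorescence reading gave EC50.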

[3] = tested on: Trypanosoma brucei brucei; assay: Antitrypanosomal activity against wild type Trypanosoma brucei brucei Lister 427 after 3 days by alamar blue assay; assay type: functional, organism-based; details: Trypanosoma brucei, Lister 427, 72 h; method in brief: as §1
[4] = tested on: Trypanosoma brucei brucei; assay: Antitrypanosomal activity against diminazene aceturate-resistant TbAT1 gene-deficient Trypanosoma brucei brucei AT1-KO after 3 days by alamar blue assay; assay type: functional, organism-based; details: Trypanosoma brucei, AT1-KO, 72 h; method in brief: as §1
[5] = tested on: L6; assay: Cytotoxicity against rat L6 cells after 72 hrs by alamar blue assay; assay type: cell-based; details: Rattus norvegicus, L6, 72 h
[6] = Cytotoxicity against human HEK cells after 3 days by alamar blue assay; assay type: cell-based, HEK293; details: Homo sapiens, HEK293, 72 h
Method in brief: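 Human embryonic kidney cells tested by resazurin (Alamar blue) assay: 48 h with compound, then 24 h more after dye addition, single reading; EC₅₀ derived.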

[7] = tested on: Trypanosoma brucei brucei; assay: Resistance factor, ratio of EC50 for diminazene-, pentamidine-, and melaminophenyl arsenical-resistant HAPT1-deficient Trypanosoma brucei brucei B48 to EC50 for wild type Trypanosoma brucei brucei Lister 427; assay type: functional
Method in brief: (§2)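 Resistance factor is the EC50 in the resistant line (TbAT1-KO or B48) divided by the EC50 in wild-type s427. […] Resistant and wild-type EC50s were compared by Student t-test.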

[8] = tested on: Trypanosoma brucei brucei; assay: Resistance factor, ratio of EC50 for diminazene aceturate-resistant TbAT1 gene-deficient Trypanosoma brucei brucei AT1-KO to EC50 for wild type Trypanosoma brucei brucei Lister 427; assay type: functional; method in brief: as §2
[9] = Selectivity index, ratio of EC50 for human HEK cells to EC50 for wild type Trypanosoma brucei brucei Lister 427; assay type: toxicity, cell-based, HEK293; details: HEK cells, read-out: Ratio EC50
Method in brief: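 Ratio of EC₅₀ in HEK cells to EC₅₀ in wild-type T. b. brucei s427, both from resazurin assays.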

SMILES | EC50 [1] [µM] | EC50 [2] [µM] | EC50 [3] [µM] | EC50 [4] [µM] | EC50 [5] [µM] | EC50 [6] [µM] | Ratio EC50 [7] | Ratio EC50 [8] | selectivity ratio [9]
O=S(=O)([O-])c1cccc([P+](Cc2ccc(Cc3ccc(C[P+](c4ccccc4)(c4ccccc4)c4cccc(S(=O)(=O)[O-])c4)cc3)cc2)(c2ccccc2)c2ccccc2)c1 | > 92 | > 100 | > 100 | > 100 | > 92 | > 300 |  |  | 
N=C(N)c1ccc(/N=N/Nc2ccc(C(=N)N)cc2)cc1 [DIMINAZENE] |  | 2.62 | 0.517 |  |  |  | 5.1 | 4.6 | 
C[P+](C)(Cc1ccc(Oc2ccc(C[P+](C)(C)c3ccccc3)cc2)cc1)c1ccccc1.[Br-].[Br-] | 3.83 | 6.15 | 7.22 | 6.52 | 84.5 | > 300 | 0.9 | 0.9 | > 40
C[P+](C)(Cc1ccc(C(=O)c2ccc(C[P+](C)(C)c3ccccc3)cc2)cc1)c1ccccc1.[Br-].[Br-] | 8.8 | 24.6 | 19.2 | 28.8 | > 139 |  | 1.3 | 1.5 | 
CC(C)C[P+](Cc1ccc(S(=O)(=O)c2ccc(C[P+](CC(C)C)(CC(C)C)CC(C)C)cc2)cc1)(CC(C)C)CC(C)C.[Br-].[Br-] | 6.31 | 13.3 | 16.7 | 13.6 | > 111 |  | 0.8 | 0.8 | 
O=C(c1ccc(C[P+](c2ccco2)(c2ccco2)c2ccco2)cc1)c1ccc(C[P+](c2ccco2)(c2ccco2)c2ccco2)cc1.[Br-].[Br-] | 13.8 | 21.7 | 36.9 | 33.8 | 86 |  | 0.6 | 0.9 | 
CCC[P+](CCC)(CCC)Cc1ccc(C(=O)c2ccc(C[P+](CCC)(CCC)CCC)cc2)cc1.[Br-].[Br-] | 8.5 | 31.3 | 19.7 | 27.2 | > 130 |  | 1.6 | 1.4 | 
CC[P+](CC)(CC)Cc1ccc(C(=O)c2ccc(C[P+](CC)(CC)CC)cc2)cc1 | 77.8 | > 100 | > 100 | > 100 | > 149 | > 300 |  |  | 
Fc1c(F)c(F)c([P+](Cc2ccc(Cc3ccc(C[P+](c4ccccc4)(c4ccccc4)c4c(F)c(F)c(F)c(F)c4F)cc3)cc2)(c2ccccc2)c2ccccc2)c(F)c1F.[Br-].[Br-] | 16 | 2.74 | 2.68 | 3.79 |  | > 300 | 1 | 1.4 | > 110
Nc1nc(N)nc(Nc2ccc([As]3SCC(CO)S3)cc2)n1 (centres undefined) [MELARSOPROL] | 0.0075 |  |  |  |  |  |  |  | 
CC[P+](CC)(CC)Cc1ccc(C(=O)c2ccccc2)cc1 | > 254 | > 100 | > 100 | > 100 | > 254 | > 300 |  |  | 
O=S(=O)([O-])c1cccc([P+](Cc2ccc(Oc3ccc(C[P+](c4ccccc4)(c4ccccc4)c4cccc(S(=O)(=O)[O-])c4)cc3)cc2)(c2ccccc2)c2ccccc2)c1 | > 92 | > 100 | > 100 | > 100 | 90.5 | > 300 |  |  | 
COc1cc([C@@H]2c3cc4c(cc3[C@H](O)[C@H]3COC(=O)[C@H]23)OCO4)cc(OC)c1OC [PODOFILOX] |  |  |  |  | 0.012 |  |  |  | 
CC(=O)N(c1ccc(C[P+](CC(C)C)(CC(C)C)CC(C)C)cc1)c1ccc(C[P+](CC(C)C)(CC(C)C)CC(C)C)cc1 | 11.4 |  |  |  | > 112 |  |  |  | 
CC(C)[P+](Cc1ccc(C(=O)c2ccc(C[P+](C(C)C)(C(C)C)C(C)C)cc2)cc1)(C(C)C)C(C)C.[Br-].[Br-] | 9.6 | 38.8 | 20.6 | 33.4 | > 130 |  | 1.9 | 1.6 | 
